# RBBP9 inh = blocks human serine hydrolase RBBP9. recombinant RBBP9, FP-Rh probe fluorescence polarization. inhibition, % at 7.94 µM. hit rate 0.2% among 220,000;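 active = inhibition above the campaign mean of all tested compounds plus 3 SD, cut at about 14% in these data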;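 also: plate controls were DMSO wells with RBBP9 for no effect and wells lacking RBBP9 protein for full effect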
#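 Measured by: FP readout at 525/598 nm; material: recombinant human RBBP9; also added: Serine-hydrolase probe FP-Rh, 375 nM pre-mixing; medium: Tris buffer pH 8.0, NaCl, Pluronic; replication: one well per compound; doses: one concentration, 7.94 µM nominal, 0.794% DMSO; timing: preincubation 30 min plus labeling 45 min at 25 °C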
# ALR H2O2 inh = blocks human ALR sulfhydryl oxidase activity. purified ALR, DTT oxidation, H2O2 HRP-luminol luminescence. P55789. inhibition, % (no concentration beside the values). hit rate 3.8% among 290,000;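 active = mean replicate inhibition above about 79%, with every replicate also reaching it, limit read from the data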
# PREPL inh = human PREPL enzyme inhibition; Q4J6C6; recombinant PREPL, fluorescence polarization activity-based probe; inhibition, % at 5.96 µM; hit rate 0.68% among 320,000; AID 2751;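 also: 0% = enzyme with DMSO and 100% = wells lacking enzyme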
# UBC9 SUMO inh = blocks human SUMOylation mediated by UBC9; hit rate 0.36% among 290,000; P63279; HTRF SUMOylation assay, SAE1/SAE2 + UBC9, in vitro; inhibition, % at 35 µM; in the data active = inhibition above about 50%, passing the limit was not always enough
# Target sequence (P63279 whole entry, looked up): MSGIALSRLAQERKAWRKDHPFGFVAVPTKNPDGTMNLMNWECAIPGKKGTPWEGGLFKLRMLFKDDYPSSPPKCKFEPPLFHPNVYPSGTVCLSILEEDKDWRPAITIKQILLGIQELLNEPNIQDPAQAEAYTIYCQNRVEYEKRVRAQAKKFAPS
# Rin1 Abl inh = blocks binding of human Rin1 to Abl; P00519+Q13671; TR-FRET Rin1/Abl binding, biochemical; inhibition, % at 7.35 µM; hit rate 0.4% among 360,000; AID 588664; in the data active = inhibition above about 5%, passing the limit was not always enough
# UBC13 polyUb = human UBC13 polyubiquitination inhibition; P61088; UBC13 polyubiquitin chain formation, TR-FRET; inhibition, % at 20 µM; hit rate 0.47% among 330,000; in the data active = inhibition above about 45%, passing the limit was not always enough
# Target sequence (P61088 whole entry, looked up): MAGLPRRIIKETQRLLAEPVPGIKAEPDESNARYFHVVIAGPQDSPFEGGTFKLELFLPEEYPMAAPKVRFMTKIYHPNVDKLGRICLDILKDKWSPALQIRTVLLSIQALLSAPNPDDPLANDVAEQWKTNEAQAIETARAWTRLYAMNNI
# PREPL confirm = human PREPL inhibition, confirmation. shares compounds with PREPL inh. recombinant PREPL, fluorescence polarization activity probe. inhibition, % at 5.96 µM. hit rate 67% among 2,000. AID 2803;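 also: 0% = protein with DMSO and 100% = wells lacking protein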
# Starred values were filed as active, the others as inactive; ? = inconclusive; nt = no result given. Hits are enriched below; roughly 4.3% of the tested compounds scored in any of these assays. Rule as the data show it, unless noted: active = inhibition above about 43%; inactive = the rest.
SMILES,RBBP9 inh,ALR H2O2 inh,PREPL inh,UBC9 SUMO inh,Rin1 Abl inh,UBC13 polyUb,PREPL confirm
CC(C)C[C@H]1CN([C@@H](CC(C)C)CN2CCCC2CN2C(=S)NC[C@@H]2Cc2ccc(O)cc2)C(=S)N1CCc1ccccc1 (some centres undefined),nt,nt,nt,nt,-1,nt,nt
Nc1[nH]n2c(=O)c3c(nc2c1N=Nc1ccc(Cl)cc1)CCCC3,4,?,51*,-36,-1,-112,68*
C=CCn1c(SCc2ccccc2Cl)nnc1-c1sc2nc(C)cc(C)c2c1N,1,1,47*,-17,4,3,42
CCOC(=O)c1c(N)sc(C(=O)N2CCOCC2)c1C,-9,-2,6,-16,-1,1,nt
O=C(CCS(=O)(=O)c1ccccc1)NCCS(=O)(=O)c1ccccc1,-1,-3,12,-8,1,-1,nt
CN1CCN(C(=O)C2=C[C@@H](c3ccc(C(F)(F)F)cc3)C[C@@H](OCCCCO)O2)CC1,-6,-10,45*,-16,4,3,54*
CC(C)(C)c1ccc(OCCC(=O)Nc2ccc(N3CCOCC3)cc2N2CCOCC2)cc1,nt,9,49*,nt,-6,2,42
O=C(O)C1CCCN(S(=O)(=O)c2cccs2)C1 (centres undefined),-12,-5,11,-49,0,2,nt
CCC(=O)c1cn([C@@H](CCC(OC)OC)CC(=O)OC(C)(C)C)cc1CC,nt,-7,-9,nt,2,5,nt
COCCn1c(CN(C)Cc2ccccc2)nc2c1c(=O)n(C)c(=O)n2C,-3,-29,53*,21,-5,1,37
CCC[C@@H](CNC)NC[C@H](Cc1ccccc1)NCCCCc1ccccc1,nt,-2,18,16,1,36,nt
COc1ccccc1NC(=O)CC1S/C(=N/N=C(\C)C2CCCCC2)NC1=O (centres undefined),nt,-1,-2,-4,3,-13,nt
COc1cccc(C2Nc3ccccc3C(=O)N2c2ccc(F)cc2)c1O (centres undefined),nt,75,-9,-11,1,13,nt
O=C(Nc1nc(-c2ccc3c(c2)OCCO3)cs1)c1ccco1,nt,30,-1,14,0,5,nt
CC1Cc2ccccc2N1C(=O)CSc1nn2c(=O)c(C(C)(C)C)nnc2s1 (centres undefined),-3,nt,-2,12,-3,-6,nt
COC(=O)c1ccc2nc(C)cc(Nc3ccc(N(C)C)cc3)c2c1,-3,99*,50*,-14,-3,-19,42
COc1ccc(-c2c(-c3ccccc3)c(C(=O)C(=O)NCCCN(C)C)n3ccc4cc(OC)c(OC)cc4c23)cc1OC,nt,-15,46*,-8,-8,9,52*
CC(=O)Nc1nc(-c2ccc3c(c2)CCO3)cs1,2,-10,4,11,2,3,nt
Cn1nc(-c2ccccn2)nc2c(=O)n(C)c(=O)nc1-2,-4,0,59*,102*,42*,-64,52*
O=C1CSC2=NCN(c3ccc4c(c3)OCO4)CN12,1,2,8,10,1,-5,nt
COCCCNC(=O)/C(C#N)=C/c1c(N2CCN(c3ccccc3)CC2)nc2c(C)cccn2c1=O,nt,2,44*,12,-2,-3,32
O=C(N/N=C1\C/C(=N\NC(=O)c2ccncc2)c2ccccc21)c1ccncc1,-1,-98,46*,52*,2,-98,10
Cc1ccccc1OCC(=O)Nc1ccc(N2CCN(C(=O)c3ccco3)CC2)cc1,nt,5,58*,-8,0,-8,48*
Cc1ccc(C(=O)Oc2cc(C)n(C)c(=O)c2)cc1,-5,56,47*,6,2,-7,26
O=C(O)/C=C/C(=O)Nc1ccc(Oc2ccc(NC(=O)/C=C/C(=O)O)cc2)cc1,1,nt,-2,-2,nt,18,nt
C=CCn1c(N)cc(=O)nc1SCC(=O)N(c1ccccc1)c1ccccc1,-7,5,-1,15,1,4,nt
